Tests used:
Ipomoea grandifolia [1] = experiment: Phytotoxicity against Ipomoea grandifolia seeds assessed as inhibition of aerial parts development at 5x10'-5 mol/kg measured at 21 days after seed sowing by green house trials; assay type: functional
Ipomoea grandifolia [2] = experiment: Phytotoxicity against Ipomoea grandifolia pre-germinated seeds assessed as inhibition of root biomass development at 5x10'-4 mol/l at 28 degC after 24 to 48 hr by sand based radicle elongation assay; assay type: functional
Urochloa decumbens [3] = experiment: Phytotoxicity against Urochloa decumbens seeds assessed as inhibition of aerial parts development at 5x10'-5 mol/kg measured at 21 days after seed sowing by green house trials; assay type: functional
Sorghum bicolor [4] = experiment: Phytotoxic activity against Sorghum bicolor seeds assessed as inhibition of radicle growth at 10^-3 mol/l at 25 degC after 72 hr by filter-paper based radicle elongation assay; assay type: functional
Summary of the method: (§1)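 Test compounds suspended and sonicated 5 min. Aliquots of 4 mL wetted two sheets of filter paper in glass Petri dishes, with 20 seeds per dish. Tested at 10⁻⁴ and 10⁻³ mol L⁻¹. Incubated 72 h at 25 °C under fluorescent light. Radicle length measured and germination recorded (radicle ≥1 mm). Completely randomized design, five replications. Results as % radicle growth inhibition vs untreated controls; Tukey's test, P 0.05.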

Sorghum bicolor [5] = experiment: Phytotoxic activity against Sorghum bicolor seeds assessed as inhibition of radicle growth at 10^-4 mol/l at 25 degC after 72 hr by filter-paper based radicle elongation assay; assay type: functional; summary of the method: as §1
Urochloa decumbens [6] = experiment: Phytotoxicity against Urochloa decumbens pregerminated seeds assessed as inhibition of aerial parts development at 5x10'-4 mol/l at 28 degC after 24 to 48 hr by sand based radicle elongation assay; assay type: functional
Ipomoea grandifolia [7] = experiment: Phytotoxicity against Ipomoea grandifolia pre-germinated seeds assessed as inhibition of aerial parts development at 5x10'-4 mol/l at 28 degC after 24 to 48 hr by sand based radicle elongation assay; assay type: functional
Urochloa decumbens [8] = experiment: Phytotoxicity against Urochloa decumbens pregerminated seeds assessed as inhibition of root biomass development at 5x10'-4 mol/l at 28 degC after 24 to 48 hr by sand based radicle elongation assay; assay type: functional
Urochloa decumbens [9] = experiment: Phytotoxicity against Urochloa decumbens seeds assessed as inhibition of root biomass development at 5x10'-5 mol/kg measured at 21 days after seed sowing by green house trials; assay type: functional
Cucumis sativus [10] = experiment: Phytotoxic activity against Cucumis sativus (cucumber)seeds assessed as inhibition of radicle growth at 10^-3 mol/l at 25 degC after 72 hr by filter-paper based radicle elongation assay; assay type: functional; summary of the method: as §1
Ipomoea grandifolia [11] = experiment: Phytotoxicity against Ipomoea grandifolia seeds assessed as inhibition of root biomass development at […] measured at 21 days after seed sowing by green house trials
Cucumis sativus [12] = experiment: Phytotoxic activity against Cucumis sativus (cucumber)seeds assessed as inhibition of radicle growth at 10^-4 mol/l at 25 degC after 72 hr by filter-paper based radicle elongation assay; assay type: functional; summary of the method: as §1
Urochloa decumbens [13] = experiment: Stimulation of aerial parts development in Urochloa decumbens pregerminated seeds at 5x10'-4 mol/l at 28 degC after 24 to 48 hr by sand based radicle elongation assay; assay type: functional
Urochloa decumbens [14] = experiment: Stimulation of root biomass development in Urochloa decumbens pregerminated seeds at 5x10'-4 mol/l at 28 degC after 24 to 48 hr by sand based radicle elongation assay; assay type: functional

Compound | inhibition (INH) (Ipomoea grandifolia [1]) | inhibition at 500 µM (Ipomoea grandifolia [2]) | inhibition (INH) (Urochloa decumbens [3]) | inhibition at 1000 µM (Sorghum bicolor [4]) | inhibition at 100 µM (Sorghum bicolor [5]) | inhibition at 500 µM (Urochloa decumbens [6]) | inhibition at 500 µM (Ipomoea grandifolia [7]) | inhibition at 500 µM (Urochloa decumbens [8]) | inhibition (INH) (Urochloa decumbens [9]) | inhibition at 1000 µM (Cucumis sativus [10]) | inhibition (INH) (Ipomoea grandifolia [11]) | inhibition at 100 µM (Cucumis sativus [12]) | Activity (Urochloa decumbens [13]) | Activity (Urochloa decumbens [14])
COC(=O)[C@H](C)N/C(C)=C1\C(=O)C=C(C)OC1=O | 56.9% | 62% | 33.3% | 71.7% | 21.6% | 33% | 57% | 46% | 43.4% | 76.3% | 61.7% | -0.3% | – | –
COc1ccc(N/C(C)=C2\C(=O)C=C(C)OC2=O)cc1 | – | – | – | 48.2% | 28.4% | – | – | – | – | 33.4% | – | 1.4% | – | –
CC1=CC(=O)/C(=C(/C)NNc2ccccc2)C(=O)O1 | – | – | – | 27.2% | -26.5% | – | – | – | – | 19.2% | – | 29.5% | – | –
CC1=CC(=O)/C(=C(/C)Nc2ccccc2)C(=O)O1 | – | – | – | 62% | 7.2% | – | – | – | – | 81.1% | – | -10.4% | – | –
CC[C@H](C)N/C(C)=C1\C(=O)C=C(C)OC1=O | 84.4% | 81% | 70.8% | 79.3% | 46.2% | 71% | 84% | 66% | 65.5% | 87.5% | 83% | 15% | – | –
CCCN/C(C)=C1\C(=O)C=C(C)OC1=O | – | – | – | 75.4% | 19.9% | – | – | – | – | 46.2% | – | -15.7% | – | –
CC1=CC(=O)/C(=C(/C)Nc2ccccc2Cl)C(=O)O1 | – | – | – | 85.2% | 32.9% | – | – | – | – | 88.3% | – | 54.5% | – | –
CC1=CC(=O)/C(=C(/C)Nc2ccccc2O)C(=O)O1 | – | – | – | 73.7% | 39.9% | – | – | – | – | 69.3% | – | 7.8% | – | –
COC(=O)[C@H](Cc1ccccc1)N/C(C)=C1\C(=O)C=C(C)OC1=O | – | – | – | 24.4% | -10.8% | – | – | – | – | 63.1% | – | 2.1% | – | –
CC1=CC(=O)/C(=C(/C)Nc2cc(Cl)c([N+](=O)[O-])cc2O)C(=O)O1 | 43.7% | – | -20.3% | 64.4% | 4.3% | – | – | – | -24% | 81.4% | 32% | 21.8% | 20% | 24%
CC1=CC(=O)/C(=C(/C)NCc2ccccc2)C(=O)O1 | 85.9% | 81% | 22.8% | 70.8% | 45% | – | 84% | – | 39.3% | 65.5% | 79.6% | 20.1% | – | –
CCCCN/C(C)=C1\C(=O)C=C(C)OC1=O | – | – | – | 79.7% | 48.3% | – | – | – | – | 44% | – | -10.4% | – | –
CC(=O)C1C(=O)C=C(C)OC1=O (stereo not drawn) [DEHYDROACETIC ACID] | 7.6% | – | -41.2% | 82.7% | 34.6% | 8% | – | 41% | -67.7% | 87.6% | 40.7% | 36.7% | 41% | 68%
CC1=CC(=O)/C(=C(/C)NNc2ccc([N+](=O)[O-])cc2[N+](=O)[O-])C(=O)O1 | – | – | – | 75.8% | 8.3% | – | – | – | – | 77.6% | – | 23.4% | – | –
COC(=O)[C@@H](N/C(C)=C1\C(=O)C=C(C)OC1=O)C(C)C | 67.7% | 65% | -47.4% | 70.5% | 17.2% | – | 68% | – | -45.7% | 80.8% | 65.3% | -6.4% | 46% | 46%
CC1=CC(=O)/C(=C(/C)Nc2cc([N+](=O)[O-])ccc2O)C(=O)O1 | 78.9% | 81% | 15% | 55.6% | 3.9% | 15% | 76% | 15% | 15.3% | 58.1% | 79.9% | -12.4% | – | –
COC(=O)CN/C(C)=C1\C(=O)C=C(C)OC1=O | 41.7% | 34% | 33.3% | 59.3% | 7% | 33% | 42% | 44% | 43.3% | 69.1% | 34.3% | -15.3% | – | –

From ChEMBL document CHEMBL3046321, “Preparation of achiral and chiral (E)-enaminopyran-2,4-diones and their phytotoxic activity” (2009)
